The values that follow come from publication PMC3147223 (Journal of biomedical materials research. Part A, 2009).

Where no end group is shown, it is not given here.

The test system of one assay is Human pulmonary ECs. Kind of assay: Competitive platelet-EC static adhesion assay: EC adhesion. Format: cell-based. The following applies: washed suspension of 190 EC/μl and 50,000 platelet/μl, 30 min, 37°C, n=3, FN=1. In short, it runs like this:
(§1)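 Passage-7 ECs were detached (Cellstripper, 30 min) and mixed in 1% BSA with washed platelets (citrated donor blood; PRP pelleted, EDTA-PBS wash), plus 2 mM CaCl2 and 1 mM MgCl2 final. Surfaces (FSP adsorbed 24 h on fluorosilane monolayers, or FN-coated glass) were pre-blocked with 2% BSA for 30 min. Samples were PFA-fixed and stained with FITC anti-CD41a, phalloidin and DAPI. 14–33 epifluorescent fields/surface were analysed; two-sample t-test.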

In the next assay the test system is platelets. The assay can be described thus: Competitive platelet-EC static adhesion assay: platelet adhesion. The assay is classed as cell-based, human. To be noted: washed suspension of 190 EC/μl and 50,000 platelet/μl, 30 min, 37°C, n=3, FN=1. Put shortly:
as §1

Consider GSSS-*CRRETAWAC* (disulfide) [cRRE FSP], for which the “EC adhesion (EC population) normalized to FN” value in the assay on Human pulmonary ECs was found to be 0.93.
GSSSRGD [RGD FSP]: the “EC adhesion (EC population) normalized to FN” value in the assay with Human pulmonary ECs is 0.99. For the same substance, in the assay on platelets, the “Platelet surface coverage normalized to FN, platelet-EC suspension” value was found to be 1.99.
The like results for “cyclic(RGDfE)-SSSK (head to tail) [cRGD FSP]” were, in that order, 1.05 and 2.66.
